Laboratory results taken from ChEMBL document CHEMBL1649550, “Antibacterial properties and mode of action of a short acyl-lysyl oligomer” (2009).
Active and inactive are the calls of the source. The calls are words filed in the database; no cut-off is given here.

These compounds were tested on Staphylococcus aureus (assay: Antibacterial activity against Staphylococcus aureus ATCC 29213 assessed as disruption of plasma membrane permeability at 4 times MIC by ethidium bromide uptake assay).
Assay type: functional, organism-based
Method in brief: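 S. aureus grown overnight in LB at 37°C to OD620 of 1, washed twice in PBS and resuspended in PBS with 0.5% glucose, then 10 min at 37°C. Cells added to EtBr (final 1.0 μg/ml) with compound (serial twofold concentrations), Triton 0.01% final, or antibiotic at 4× MIC. Fluorescence followed over time (ex 530, em 645 nm).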

| Compound | Activity |
| --- | --- |
| O=C(O)c1cn(C2CC2)c2cc(N3CCNCC3)c(F)cc2c1=O | inactive |
| CN(C)[C@@H]1C(O)=C(C(N)=O)C(=O)[C@@]2(O)C(O)=C3C(=O)c4c(O)cccc4[C@@](C)(O)[C@H]3C[C@@H]12 | inactive |
| GENTAMICIN | inactive |
